Experiment [1] has as its system MDA-MB-231. Description: Effect on lactate production in human MDA-MB-231 cells at […] measured per ug of cellular protein after 48 hrs by enzyme based assay (reference value: 40.5 +/- 6 nmol/ug of cellular protein). The experiment is classed as functional.
Experiment [2] deals with MDA-MB-231. The experiment in a line: Effect on lactate production in human MDA-MB-231 cells at […] measured per ug of cellular protein after 24 hrs by enzyme based assay (reference value: 23.6 +/- 2 nmol/ug of cellular protein). The experiment is classed as functional.
For experiment [3], the system named is MDA-MB-231. The experiment in a line: Increase in cellular glucose consumption in human MDA-MB-231 cells at […] measured per ug of cellular protein after 48 hrs by enzyme based assay (reference value: 43 +/- 8.4 nmol/ug of cellular protein). The format is functional.
Experiment [4] concerns MDA-MB-231. The experiment in a line: Increase in cellular glucose consumption in human MDA-MB-231 cells at […] measured per ug of cellular protein after 24 hrs by enzyme based assay (reference value: 17.2 +/- 2 nmol/ug of cellular protein). The format is functional.
The subject of experiment [5] is MDA-MB-231. Description: Inhibition of cell viability of human MDA-MB-231 cells at 3 mM after 48 hrs by sulforhodamine B method in presence of 1 uM F1F0-ATPase inhibitor oligomycin. The experiment is classed as functional, cell-based.
In experiment [6] the test system is MDA-MB-231. Description: Inhibition of cell viability of human MDA-MB-231 cells at 3 mM after 48 hrs by sulforhodamine B method in presence of 1 uM mitochondrial ETC complex III inhibitor antimycin A. The experiment is classed as functional, cell-based.
Experiment [7] deals with MDA-MB-231. Description: Inhibition of cell viability of human MDA-MB-231 cells at 30 mM after 48 hrs by sulforhodamine B method. The experiment is classed as functional, cell-based. The method, boiled down:
(§1)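 MDA-MB-231 cells are plated at 3×10^4 per well in RPMI 1640 with 10% FBS. After 24 h, compound diluted in serum-free medium is added, with DMSO below 0.5%. Cells are incubated 48 h at 37 °C and viability is read by sulforhodamine B as % inhibition of untreated control. Concentration-response runs are in half-log steps.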

Experiment [8] concerns MDA-MB-231. Description: Inhibition of cell viability of human MDA-MB-231 cells at 3 mM after 48 hrs by sulforhodamine B method. The experiment is classed as functional. The settings on record: MDA-MB-231, 48 h. The method, boiled down: as §1
Experiment [9] relates to MDA-MB-231. Description: Inhibition of cell viability of human MDA-MB-231 cells at 10 mM after 48 hrs by sulforhodamine B method. The experiment is classed as functional, cell-based. The method, boiled down:
as §1

Experiment [10] relates to MDA-MB-231. The experiment in a line: Inhibition of cell viability of human MDA-MB-231 cells at 1 mM after 48 hrs by sulforhodamine B method. The settings on record: MDA-MB-231, 48 h. The experiment is classed as functional. The method, boiled down:
as §1

In experiment [11] the test system is T47D. The experiment in a line: Decrease in mitochondrial membrane potential in human T47D cells assessed as decline in respiration rate at 3 uM after 48 hrs. The experiment is classed as functional, cell-based. The method, boiled down:
(§2)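 Oxygen consumption of intact MDA-MB-231 or T47D cells measured with a Clark-type electrode, no FBS present; compound tested at 0.1, 0.3, 1 and 3 μM; rate normalized to untreated control. Average + standard deviation from three independent experiments (n = 3).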

In experiment [12] the test system is T47D. Description: Decrease in mitochondrial membrane potential in human T47D cells assessed as decline in respiration rate at 1 uM after 48 hrs. The experiment is classed as functional, cell-based. The method, boiled down: as §2
Experiment [13] concerns MDA-MB-231. The experiment in a line: Decrease in mitochondrial membrane potential in human MDA-MB-231 cells assessed as decline in respiration rate at 1 uM after 48 hrs. The experiment is classed as functional, cell-based. The method, boiled down:
as §2

Experiment [14] relates to MDA-MB-231. The experiment in a line: Stimulation of oligomycin-induced state 4 respiration in human MDA-MB-231 cells at 1 uM. The format is functional, cell-based. The method, boiled down: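 Oligomycin (1 μM) added to MDA-MB-231 cells in a Clark-type electrode chamber to initiate state 4 respiration. Compound (1 μM) then added and oxygen consumption followed. Rate normalized to untreated control.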

The test system of experiment [15] is MDA-MB-231. Description: Increase in cellular respiration in human MDA-MB-231 cells assessed as increase in oxygen consumption at 0.1 to 1 uM after 48 hrs. The format is functional, cell-based. The method, boiled down:
as §2

For experiment [16], the system named is MDA-MB-231. The experiment in a line: Decrease in mitochondrial membrane potential in human MDA-MB-231 cells assessed as decline in respiration rate at 3 uM after 48 hrs. The format is functional, cell-based. The method, boiled down:
as §2

Experiment [17] concerns MDA-MB-231. The experiment in a line: Effect on lactate production in human MDA-MB-231 cells at 10 uM measured per ug of cellular protein after 48 hrs by enzyme based assay (reference value: 40.5 +/- 6 nmol/ug of cellular protein). The experiment is classed as functional.
The test system of experiment [18] is MDA-MB-231. The experiment in a line: Effect on lactate production in human MDA-MB-231 cells at 3 uM measured per ug of cellular protein after 48 hrs by enzyme based assay (reference value: 40.5 +/- 6 nmol/ug of cellular protein). The experiment is classed as functional.
The test system of experiment [19] is MDA-MB-231. Description: Effect on lactate production in human MDA-MB-231 cells at 1 uM measured per ug of cellular protein after 48 hrs by enzyme based assay (reference value: 40.5 +/- 6 nmol/ug of cellular protein). The experiment is classed as functional.
The subject of experiment [20] is MDA-MB-231. The experiment in a line: Effect on lactate production in human MDA-MB-231 cells at 10 uM measured per ug of cellular protein after 24 hrs by enzyme based assay (reference value: 23.6 +/- 2 nmol/ug of cellular protein). The format is functional.
For experiment [21], the system named is MDA-MB-231. Description: Effect on lactate production in human MDA-MB-231 cells at 3 uM measured per ug of cellular protein after 24 hrs by enzyme based assay (reference value: 23.6 +/- 2 nmol/ug of cellular protein). The format is functional.
For experiment [22], the system named is MDA-MB-231. The experiment in a line: Effect on lactate production in human MDA-MB-231 cells at 1 uM measured per ug of cellular protein after 24 hrs by enzyme based assay (reference value: 23.6 +/- 2 nmol/ug of cellular protein). The experiment is classed as functional.
Experiment [23] deals with MDA-MB-231. The experiment in a line: Increase in cellular glucose consumption in human MDA-MB-231 cells at 10 uM measured per ug of cellular protein after 48 hrs by enzyme based assay (reference value: 43 +/- 8.4 nmol/ug of cellular protein). The experiment is classed as functional.
The test system of experiment [24] is MDA-MB-231. The experiment in a line: Increase in cellular glucose consumption in human MDA-MB-231 cells at 3 uM measured per ug of cellular protein after 48 hrs by enzyme based assay (reference value: 43 +/- 8.4 nmol/ug of cellular protein). The experiment is classed as functional.
Experiment [25] has as its system MDA-MB-231. The experiment in a line: Increase in cellular glucose consumption in human MDA-MB-231 cells at 1 uM measured per ug of cellular protein after 48 hrs by enzyme based assay (reference value: 43 +/- 8.4 nmol/ug of cellular protein). The experiment is classed as functional.
Experiment [26] deals with MDA-MB-231. The experiment in a line: Increase in cellular glucose consumption in human MDA-MB-231 cells at 10 uM measured per ug of cellular protein after 24 hrs by enzyme based assay (reference value: 17.2 +/- 2 nmol/ug of cellular protein). The experiment is classed as functional.
For experiment [27], the system named is MDA-MB-231. Description: Increase in cellular glucose consumption in human MDA-MB-231 cells at 3 uM measured per ug of cellular protein after 24 hrs by enzyme based assay (reference value: 17.2 +/- 2 nmol/ug of cellular protein). The format is functional.
Experiment [28] has as its system MDA-MB-231. The experiment in a line: Increase in cellular glucose consumption in human MDA-MB-231 cells at 1 uM measured per ug of cellular protein after 24 hrs by enzyme based assay (reference value: 17.2 +/- 2 nmol/ug of cellular protein). The format is functional.
Experiment [29] has as its system MDA-MB-231. Description: Cytotoxicity against human MDA-MB-231 cells assessed as inhibition of cell proliferation/viability at 30 uM in presence of 0.1 uM rotenone mitochondrial electron transport inhibitor. The experiment is classed as functional. The method, boiled down: (§3)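 MDA-MB-231 cells in RPMI 1640 with 10% FBS, plated 3×10^4/well; after 24 h, compound diluted in serum-free medium added with or without rotenone (0.1 μM final), DMSO <0.5%. 48 h at 37 °C; viability by sulforhodamine B; % inhibition of untreated control; two independent experiments each in triplicate (n = 6).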

For experiment [30], the system named is MDA-MB-231. Description: Cytotoxicity against human MDA-MB-231 cells assessed as inhibition of cell proliferation/viability at 0.1 to 10 uM in presence of 0.1 uM rotenone mitochondrial electron transport inhibitor. The format is functional, cell-based. The method, boiled down: as §3
Experiment [31] relates to T47D. The experiment in a line: Increase in cellular respiration in human T47D cells assessed as increase in oxygen consumption at 0.1 to 1 uM after 48 hrs. The format is functional, cell-based. The method, boiled down:
as §2

The subject of experiment [32] is MDA-MB-231. The experiment in a line: Effect on lactate production in human MDA-MB-231 cells at 0.1 uM measured per ug of cellular protein after 48 hrs by enzyme based assay (reference value: 40.5 +/- 6 nmol/ug of cellular protein). The experiment is classed as functional.
The test system of experiment [33] is MDA-MB-231. Description: Effect on lactate production in human MDA-MB-231 cells at 0.1 uM measured per ug of cellular protein after 24 hrs by enzyme based assay (reference value: 23.6 +/- 2 nmol/ug of cellular protein). The format is functional.
Experiment [34] has as its system MDA-MB-231. The experiment in a line: Increase in cellular glucose consumption in human MDA-MB-231 cells at 0.1 uM measured per ug of cellular protein after 48 hrs by enzyme based assay (reference value: 43 +/- 8.4 nmol/ug of cellular protein). The format is functional.
Experiment [35] relates to MDA-MB-231. Description: Increase in cellular glucose consumption in human MDA-MB-231 cells at 0.1 uM measured per ug of cellular protein after 24 hrs by enzyme based assay (reference value: 17.2 +/- 2 nmol/ug of cellular protein). The format is functional.
Experiment [36] has as its system MDA-MB-231. Description: Inhibition of cell viability of human MDA-MB-231 cells at 0.1 uM after 48 hrs by sulforhodamine B method. The experiment is classed as functional. The following applies: MDA-MB-231, 48 h. The method, boiled down:
as §1

The source made the active and inactive calls. The rule behind the calls is not given here.

Here are results for 3 compounds from ChEMBL document CHEMBL2203165, “Glycolysis inhibitor screening identifies the bis-geranylacylphloroglucinol protonophore moronone from Moronobea coccinea” (2012).

Turning to `OC[C@H]1O[C@@H](O)C[C@@H](O)[C@@H]1O`, the Activity with MDA-MB-231 [1] is listed as 52.8 nmol; in the experiment with MDA-MB-231 [2], 26.3 nmol; in the experiment on MDA-MB-231 [3], 50.2 nmol; in the experiment on MDA-MB-231 [4] it was 22.5 nmol. For the same compound, the inhibition entry in the experiment on MDA-MB-231 [5], with MDA-MB-231 [6], with MDA-MB-231 [7] and with MDA-MB-231 [9] was “Active” in each case. In the experiment with MDA-MB-231 [8], this compound returned an inhibition at 3000 µM of 8%. This compound gave an inhibition at 1000 µM in the experiment with MDA-MB-231 [10] of 4%.
For `CC(C)=CCC/C(C)=C/CC1(C/C=C(\C)CCC=C(C)C)C(O)=CC(=O)C(C(=O)c2ccccc2)=C1O` (stereo unspecified) [MORONONE], the outcome with T47D [11], with T47D [12], in the experiment on MDA-MB-231 [13], with MDA-MB-231 [14], with MDA-MB-231 [15] and with MDA-MB-231 [16] was Active. Besides, the outcome with MDA-MB-231 [30] and in the experiment with T47D [31] was Active. The Activity with MDA-MB-231 [17] stood at 168.5 nmol; in the experiment on MDA-MB-231 [18], 67.3 nmol; in the experiment on MDA-MB-231 [19], 49.3 nmol; in the experiment with MDA-MB-231 [20], 59.5 nmol; with MDA-MB-231 [21], 25.4 nmol; in the experiment with MDA-MB-231 [22], 21.9 nmol. The Activity was 168.4 nmol in the experiment on MDA-MB-231 [23]; 73.4 nmol in the experiment with MDA-MB-231 [24]; 44.7 nmol in the experiment on MDA-MB-231 [25]; 45.8 nmol in the experiment on MDA-MB-231 [26]; 25.9 nmol in the experiment with MDA-MB-231 [27]; 26.7 nmol in the experiment on MDA-MB-231 [28]. Besides, the “inhibition (INH)” value with MDA-MB-231 [29] came out at 68%.
Turning to `C=C(C)[C@H]1Cc2c(ccc3c2O[C@@H]2COc4cc(OC)c(OC)cc4[C@@H]2C3=O)O1` [ROTENONE], the Activity with MDA-MB-231 [32] is given as 190.4 nmol; in the experiment on MDA-MB-231 [33] it was 75.7 nmol; in the experiment with MDA-MB-231 [34], 177.6 nmol; in the experiment on MDA-MB-231 [35] it was 37.5 nmol. In the experiment with MDA-MB-231 [36], this compound displayed an inhibition at 0.1 µM of 7%.
